Measured values from ChEMBL document CHEMBL1157578, “Design, synthesis, and biological evaluation of novel water-soluble triptolide derivatives: Antineoplastic activity against imatinib-resistant CML cells bearing T315I mutant Bcr-Abl” (Bioorg Med Chem, 2010).
Activity calls are given as the source filed them. The rule behind the calls is not given here.

What was measured:
[1] = Cytotoxicity against human KBM5 cells harboring Bcr-Abl T315I mutant after 72 hrs by MTT assay; format: functional, cell-based; details: KBM5, 72 h
[2] = Cytotoxicity against human KBM5 cells harboring wild type Bcr-Abl after 72 hrs by MTT assay; details: KBM5, 72 h
[3] = Downregulation of Bcr-Abl mRNA level in human KBM5 cells harboring wild type Bcr-Abl at 50 to 100 nM after 18 hrs by semi-quantitative RT-PCR analysis; format: functional, cell-based
Summary of the method: (§1)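 KBM5 and KBM5-T315I cells exposed to 50 or 100 nM, or control medium, for 18 h. Bcr-Abl and GAPDH mRNA measured by semi-quantitative RT-PCR; products run on 1% agarose and stained with ethidium bromide.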

[4] = Cytotoxicity against imatinib-resistant human KBM5 cells harboring Bcr-Abl T315I mutant after 72 hrs by MTS assay; format: functional, cell-based; details: KBM5, 72 h
Summary of the method: (§2)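 KBM5 (wild-type p210 Bcr-Abl) or KBM5-T315I cells in IMDM + 10% heat-inactivated FCS. The T315I subline was kept in 1 µM imatinib, removed 2–3 days before assay. Cells incubated 72 h with increasing concentrations. Viability by MTS at 490 nm, as percent of control; IC50 from dose–response curves.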

MEF = experiment: Cytotoxicity against MEF after 72 hrs by MTS assay; format: cell-based; details: Mus musculus
Summary of the method: (§3)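 MEF and NHFB fibroblasts cultured in DMEM + 10% FCS. Exposed to increasing concentrations for 72 h. Viability by MTS reagent, optical density at 490 nm.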

[5] = Cytotoxicity against human KBM5 cells harboring wild type Bcr-Abl after 72 hrs by MTS assay; format: functional, cell-based; details: KBM5, 72 h; summary of the method: as §2
KBM5 [6] = experiment: Cytotoxicity against imatinib-resistant human KBM5 cells harboring Bcr-Abl T315I mutant at 0.001 to 17 uM after 72 hrs by MTS assay; format: functional, cell-based; summary of the method: as §2
Mus musculus [7] = experiment: Toxicity in BALB/c nu/nu mouse xenografted with human KBM5 cells harboring Bcr-Abl T315I mutant assessed as increase in blood alanine aminotransferase level at 0.5 mg/kg/day, ip for 2 weeks administered on day 14 after tumor implantation; format: organism-based; parameters: route intraperitoneal; details: in vivo, 336 h
Summary of the method: (§4)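 Male nu/nu BALB/c mice (6–8 weeks) received 3 × 10⁷ KBM5-T315I cells subcutaneously in the flank. At about 50 mm³ (day 14) they were randomized, 4 per group, to daily ip drug in normal saline or the same volume of saline for two weeks. Body weight, feeding and motor activity were monitored, along with morbidity and mortality. At the end, blood was taken for AST, ALT, LDH and complete blood count.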

[8] = Downregulation of Bcr-Abl mRNA level in human KBM5 cells harboring Bcr-Abl T315I mutant at 50 to 100 nM after 18 hrs by semi-quantitative RT-PCR analysis; format: functional, cell-based; summary of the method: as §1
Mus musculus [9] = experiment: Toxicity in BALB/c nu/nu mouse xenografted with human KBM5 cells harboring Bcr-Abl T315I mutant assessed as effect on feeding behavior at 0.5 mg/kg/day, ip for 2 weeks administered on day 14 after tumor implantation; format: organism-based; parameters: route intraperitoneal; details: in vivo, 336 h; summary of the method: as §4
KBM5 [10] = experiment: Inhibition of RNA polymerase 2 in human KBM5 cells harboring Bcr-Abl T315I mutant assessed as decrease in polymerase 2 phosphorylation after 18 hrs by Western blot analysis; format: cell-based
Summary of the method: (§5)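 Cells exposed for 18 h at the indicated concentrations. Whole-cell lysates made in RIPA buffer with phosphatase and protease inhibitors. Western blot for Bcr-Abl (c-Abl C-19), phospho-c-Abl Y245, phospho-RNA polymerase II, PARP, and actin as loading control.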

KBM5 [11] = experiment: Induction of apoptosis in human KBM5 cells harboring Bcr-Abl T315I mutant assessed as PARP cleavage at 50 to 100 uM after 18 hrs by Western blot analysis; format: functional, cell-based
DU-145 = experiment: Inhibition of RNA polymerase 2 in human DU145 cells assessed as decrease in polymerase 2 phosphorylation at 50 to 100 nM after 18 hrs by Western blot analysis; format: cell-based
KBM5 [12] = experiment: Induction of apoptosis in human KBM5 cells harboring wild type Bcr-Abl assessed as PARP cleavage at 50 to 100 uM after 18 hrs by Western blot analysis; format: functional, cell-based
[13] = Downregulation of Bcr-Abl protein level in mouse 32D cells harboring wild type Bcr-Abl after 18 hrs by Western blot analysis; format: functional, cell-based; summary of the method: as §5
HeLa = experiment: Inhibition of RNA polymerase 2 in human HeLa cells assessed as decrease in polymerase 2 phosphorylation at 50 to 100 nM after 18 hrs by Western blot analysis; format: cell-based
KBM5 [14] = experiment: Antitumor activity against Bcr-Abl T315I mutant expressing human KBM5 cells xenografted in BALB/c nu/nu mouse assessed as decrease in tumor volume at 0.5 mg/kg/day, ip for 2 weeks administered on day 14 after tumor implantation; format: functional, organism-based
Summary of the method: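 KBM5-T315I cells, 3 × 10⁷, injected s.c. into the flanks of male nu/nu BALB/c mice aged 6–8 weeks. Dosing began at about 50 mm³ on day 14: 0.5 mg/kg/d i.p. in normal saline for two weeks, with saline controls and four mice per group. Calipers every other day; volume = a² × b × 0.4.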

[15] = Cytotoxicity against mouse 32D cells harboring wild type Bcr-Abl after 72 hrs by MTS assay; format: functional, cell-based
Summary of the method: (§6)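 32D myeloid cells stably expressing wild-type or T315I Bcr-Abl, maintained in RPMI 1640 + 10% FBS. Treated with increasing concentrations for 72 h. Viability by MTS, optical density at 490 nm.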

Mus musculus [16] = experiment: Toxicity in BALB/c nu/nu mouse xenografted with human KBM5 cells harboring Bcr-Abl T315I mutant assessed as morbidity at 0.5 mg/kg/day, ip for 2 weeks administered on day 14 after tumor implantation; format: organism-based; parameters: route intraperitoneal; details: in vivo, 336 h; summary of the method: as §4
Mus musculus [17] = experiment: Toxicity in BALB/c nu/nu mouse xenografted with human KBM5 cells harboring Bcr-Abl T315I mutant assessed as occurrence of myelosuppression at 0.5 mg/kg/day, ip for 2 weeks administered on day 14 after tumor implantation; format: organism-based; parameters: route intraperitoneal; details: in vivo, 336 h; summary of the method: as §4
[18] = Downregulation of Bcr-Abl protein level in human KBM5 cells harboring Bcr-Abl T315I mutant after 18 hrs by Western blot analysis; format: functional, cell-based; summary of the method: as §5
[19] = Downregulation of Bcr-Abl protein level in mouse 32D cells harboring Bcr-Abl T315I mutant after 18 hrs by Western blot analysis; format: functional, cell-based; summary of the method: as §5
[20] = Downregulation of Bcr-Abl protein level in human KBM5 cells harboring wild type Bcr-Abl after 18 hrs by Western blot analysis; format: functional, cell-based; summary of the method: as §5
Mus musculus [21] = experiment: Toxicity in BALB/c nu/nu mouse xenografted with human KBM5 cells harboring Bcr-Abl T315I mutant at 0.5 mg/kg/day, ip for 2 weeks administered on day 14 after tumor implantation by pilot dose-finding test; format: organism-based; parameters: route intraperitoneal; details: in vivo, 336 h
HCT-116 = experiment: Inhibition of RNA polymerase 2 in human HCT116 cells assessed as decrease in polymerase 2 phosphorylation at 50 to 100 nM after 18 hrs by Western blot analysis; format: cell-based
Mus musculus [22] = experiment: Toxicity in BALB/c nu/nu mouse xenografted with human KBM5 cells harboring Bcr-Abl T315I mutant assessed as effect on motor activity at 0.5 mg/kg/day, ip for 2 weeks administered on day 14 after tumor implantation; format: organism-based; parameters: route intraperitoneal; details: in vivo, 336 h; summary of the method: as §4
KBM5 [23] = experiment: Cytotoxicity against human KBM5 cells harboring wild type Bcr-Abl at 0.001 to 17 uM after 72 hrs by MTS assay; format: functional, cell-based; summary of the method: as §2
Mus musculus [24] = experiment: Toxicity in BALB/c nu/nu mouse xenografted with human KBM5 cells harboring Bcr-Abl T315I mutant assessed as increase in blood aspartate aminotransferase level at 0.5 mg/kg/day, ip for 2 weeks administered on day 14 after tumor implantation; format: organism-based; parameters: route intraperitoneal; details: in vivo, 336 h; summary of the method: as §4
[25] = Cytotoxicity against NHFB after 72 hrs by MTS assay; parameters: species or system Homo sapiens; summary of the method: as §3
[26] = Cytotoxicity against imatinib-resistant mouse 32D cells harboring Bcr-Abl T315I mutant after 72 hrs by MTS assay; format: functional, cell-based; summary of the method: as §6
Mus musculus [27] = experiment: Toxicity in BALB/c nu/nu mouse xenografted with human KBM5 cells harboring Bcr-Abl T315I mutant assessed as mortality at 0.5 mg/kg/day, ip for 2 weeks administered on day 14 after tumor implantation; format: organism-based; parameters: route intraperitoneal; details: in vivo, 336 h; summary of the method: as §4
KBM5 [28] = experiment: Inhibition of RNA polymerase 2 in human KBM5 cells harboring wild type Bcr-Abl assessed as decrease in polymerase 2 phosphorylation after 18 hrs by Western blot analysis; format: cell-based; summary of the method: as §5
Mus musculus [29] = experiment: Toxicity in BALB/c nu/nu mouse xenografted with human KBM5 cells harboring Bcr-Abl T315I mutant assessed as change in body weight at 0.5 mg/kg/day, ip for 2 weeks administered on day 14 after tumor implantation; format: organism-based; parameters: route intraperitoneal; details: in vivo, 336 h; summary of the method: as §4

In the case of `Cc1ccc(NC(=O)c2ccc(CN3CCN(C)CC3)cc2)cc1Nc1nccc(-c2cccnc2)n1` [IMATINIB], the IC50 [1] is reported as 5400 nM and the IC50 [2] is reported as 280 nM.

With `CC(C)[C@]12O[C@H]1[C@@H]1O[C@@]13[C@H]1CCC4=C(COC4=O)[C@@H]1C[C@@H]1O[C@@]13[C@@H]2OC(=O)CN1CCOCC1` the Activity [3] was “Active”, the IC50 [4] was 20.7 nM and the IC50 (MEF) was 11500 nM. The IC50 [5] was 52.5 nM, the Activity (KBM5 [6]) was “Active” and the Activity (Mus musculus [7]) was “Non-toxic”. The Activity [8] was “Active”, the Activity (Mus musculus [9]) was “Non-toxic” and the inhibition (KBM5 [10]) was “Dose-dependent effect”. For the same molecule, the Activity (KBM5 [11]) was “Active”, the inhibition (DU-145) was “Active” and the Activity (KBM5 [12]) was “Active”. The Activity [13] was “Dose-dependent effect”, the inhibition (HeLa) was “Active” and the Activity (KBM5 [14]) was “Active”. The IC50 [15] was 70 nM, the Activity (Mus musculus [16]) was “Non-toxic” and the Activity (Mus musculus [17]) was “Non-toxic”. For the same molecule, the Activity [18] was “Dose-dependent effect”, the Activity [19] was “Dose-dependent effect” and the Activity [20] was “Dose-dependent effect”. For the same molecule, the Activity (Mus musculus [21]) was “Non-toxic”, the inhibition (HCT-116) was “Active” and the Activity (Mus musculus [22]) was “Non-toxic”. For the same molecule, the Activity (KBM5 [23]) was “Active”, the Activity (Mus musculus [24]) was “Non-toxic” and the IC50 [25] was 10400 nM. For the same molecule, the IC50 [26] was 80 nM, the Activity (Mus musculus [27]) was “Non-toxic” and the inhibition (KBM5 [28]) was “Dose-dependent effect”. For the same molecule, the Activity (Mus musculus [29]) was “Non-toxic”.
